This is an account of results in ChEMBL document CHEMBL1151986, “Antineoplastic agents. 570. Isolation and structure elucidation of bacillistatins 1 and 2 from a marine Bacillus silvestris” (2009).

One test has as its system Micrococcus luteus. The test can be described thus: Antibacterial activity against Micrococcus luteus Presque Isle 456 at 64 ug/mL by broth microdilution assay. The format is functional, organism-based. Background: Dilution methods test growth across graded concentrations, often in twofold steps.
The subject of test [1] is Streptococcus pneumoniae. The test can be described thus: Antibacterial activity against Streptococcus pneumoniae ATCC 6303 by broth microdilution assay. The format is functional.
Another test has as its system P388. The test is described as follows: Cytotoxicity against mouse P388 cells after 48 hrs by coulter counter method. The format is functional. The following applies: P388, 48 h, read-out: ED50 (the source's name). In short, it runs like this:
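Murine lymphocytic leukemia P388 cells were preincubated for 24 h in Fisher medium with 10% horse serum, then incubated 48 h with serial dilutions in DMSO vehicle. Cells were counted on a Coulter particle counter, and ED50 was taken as the concentration giving 50% growth inhibition.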

Test [2] relates to Streptococcus pyogenes. The test is described as follows: Antibacterial activity against Streptococcus pyogenes clinical isolate by broth microdilution assay in presence of 25% heat inactivated human serum. The format is functional.
Test [3] deals with Streptococcus pneumoniae. The test is described as follows: Antibacterial activity against multidrug-resistant Streptococcus pneumoniae ATCC 700673 by broth microdilution assay. The format is functional.
The next test relates to Cryptococcus neoformans. The test can be described thus: Antifungal activity against Cryptococcus neoformans ATCC 90112 at 64 ug/mL by broth microdilution assay. The format is functional, organism-based.
The subject of test [4] is Streptococcus pneumoniae. The test is described as follows: Antibacterial activity against penicillin-resistant Streptococcus pneumoniae clinical isolate by broth microdilution assay. The format is functional.
For another test, the system named is MCF7. The test can be described thus: Cytotoxicity against human MCF7 cells after 48 hrs by sulforhodamine B assay. The format is functional. Conditions: MCF7, 48 h. In short, it runs like this: (§1)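 Cells were grown in RPMI-1640 with 5% fetal bovine serum in 96-well plates for 24 h, then exposed to serial dilutions in DMSO vehicle for 48 h. Plates were fixed with trichloroacetic acid, stained with sulforhodamine B and read for optical density. GI50 is the concentration giving a 50% reduction in net protein increase.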
For orientation: Sulforhodamine B stains cellular protein and so reports cell mass.

Test [5] has as its system Stenotrophomonas maltophilia. The test is described as follows: Antibacterial activity against Stenotrophomonas maltophilia ATCC 13637 at 64 ug/mL by broth microdilution assay. The format is functional, organism-based.
For a further test, the system named is Neisseria gonorrhoeae. The test can be described thus: Antibacterial activity against Neisseria gonorrhoeae ATCC 49226 at 64 ug/mL by broth microdilution assay. The format is functional, organism-based.
The subject of test [6] is Streptococcus pyogenes. The test can be described thus: Antibacterial activity against Streptococcus pyogenes clinical isolate by broth microdilution assay. The format is functional.
For another test, the system named is Candida albicans. The test is described as follows: Antifungal activity against Candida albicans ATCC 90028 at 64 ug/mL by broth microdilution assay. The format is functional, organism-based.
The next test deals with Staphylococcus aureus. The test can be described thus: Antibacterial activity against Staphylococcus aureus ATCC 29213 at 64 ug/mL by broth microdilution assay. The format is functional, organism-based.
Test [7] deals with Streptococcus pneumoniae. The test can be described thus: Antibacterial activity against Streptococcus pneumoniae by broth microdilution assay in presence of 25% heat inactivated human serum. The format is functional.
The subject of another test is DU-145. The test is described as follows: Cytotoxicity against human DU145 cells after 48 hrs by sulforhodamine B assay. The format is functional. The following applies: DU-145, 48 h. In short, it runs like this: as §1
Another test has as its system BXPC-3. The test can be described thus: Cytotoxicity against human BxPC3 cells after 48 hrs by sulforhodamine B assay. The format is functional. The following applies: BXPC-3, 48 h. In short, it runs like this:
as §1

Another test concerns Escherichia coli. The test is described as follows: Antibacterial activity against Escherichia coli ATCC 25922 at 64 ug/mL by broth microdilution assay. The format is functional, organism-based.
In a further test the test system is KM-20L2. The test is described as follows: Cytotoxicity against human KM20L2 cells after 48 hrs by sulforhodamine B assay. The following applies: KM-20L2, 48 h. The format is functional. The method in brief: as §1
For another test, the system named is Enterobacter cloacae. The test is described as follows: Antibacterial activity against Enterobacter cloacae ATCC 13047 at 64 ug/mL by broth microdilution assay. The format is functional, organism-based.
For a further test, the system named is SF-268. The test can be described thus: Cytotoxicity against human SF268 cells after 48 hrs by sulforhodamine B assay. The format is functional. Conditions: SF-268, 48 h. In short, it runs like this: as §1
A further test concerns NCI-H460. The test is described as follows: Cytotoxicity against human NCI-H460 cells after 48 hrs by sulforhodamine B assay. The format is functional. Conditions: NCI-H460, 48 h. In short, it runs like this:
as §1

The test system of another test is Enterococcus faecalis. The test is described as follows: Antibacterial activity against Enterococcus faecalis ATCC 29212 at 64 ug/mL by broth microdilution assay. The format is functional, organism-based.

Converted amounts (≈) assume the structure as drawn. The source made the active and inactive calls.

The MBC is the smallest concentration meeting the test's criterion for killing. Read a high MBC as weaker bactericidal potency. For orientation: MIC means the lowest concentration that inhibits growth of the organism. By GI50 is commonly meant the concentration giving 50% growth inhibition. A higher GI50 goes with less potent growth inhibition. As for `CC[C@H](C)[C@H]1OC(=O)[C@H](C(C)C)NC(=O)[C@H](C)OC(=O)[C@@H](C(C)C)NC(=O)[C@@H]([C@@H](C)CC)OC(=O)[C@H](C(C)C)NC(=O)[C@H](C)OC(=O)[C@@H](C(C)C)NC(=O)[C@@H](CC(C)C)OC(=O)[C@H](C(C)C)NC(=O)[C@H](C)OC(=O)[C@@H](C(C)C)NC1=O`, the result (in the test with Micrococcus luteus; with Cryptococcus neoformans; in test [5]; in the test on Neisseria gonorrhoeae; with Candida albicans; in the test with Staphylococcus aureus) was inactive. The result in the test on Escherichia coli, in the test on Enterobacter cloacae and in the test with Enterococcus faecalis was inactive. The MBC is 2 µg/mL (≈ 1730 nM) with Streptococcus pneumoniae [1], less than 0.5 µg/mL in the test with Streptococcus pneumoniae [3], 1 µg/mL (≈ 867 nM) in the test on Streptococcus pneumoniae [4] and more than 16 µg/mL against Streptococcus pyogenes [6]. In addition, the minimal inhibitory concentration (MIC) with Streptococcus pneumoniae [1] was 1 µg/mL (≈ 867 nM); with Streptococcus pyogenes [2], more than 64 µg/mL; in the test with Streptococcus pneumoniae [3], less than 0.5 µg/mL; against Streptococcus pneumoniae [4], 1 µg/mL (≈ 867 nM); against Streptococcus pyogenes [6], 2 µg/mL (≈ 1730 nM); with Streptococcus pneumoniae [7] it was more than 64 µg/mL. Further, in the test on P388, the EC50 was 0.013 µg/mL (≈ 11.3 nM). The GI50 was 0.00031 µg/mL (≈ 0.269 nM) in the test with MCF7; 0.00086 µg/mL (≈ 0.746 nM) with DU-145; 0.00034 µg/mL (≈ 0.295 nM) in the test with BXPC-3; 0.00026 µg/mL (≈ 0.225 nM) with KM-20L2; 0.0018 µg/mL (≈ 1.56 nM) in the test on SF-268; 0.00045 µg/mL (≈ 0.39 nM) with NCI-H460.

Regarding `CC(C)[C@@H]1NC(=O)[C@H](C)OC(=O)[C@@H](C(C)C)NC(=O)[C@@H](C(C)C)OC(=O)[C@H](C(C)C)NC(=O)[C@H](C)OC(=O)[C@@H](C(C)C)NC(=O)[C@@H](C(C)C)OC(=O)[C@H](C(C)C)NC(=O)[C@H](C)OC(=O)[C@@H](C(C)C)NC(=O)[C@@H](C(C)C)OC1=O` [VALINOMYCIN], the EC50 in the test on P388 stood at 0.12 µg/mL (≈ 108 nM). The GI50 turned out to be 0.001 µg/mL (≈ 0.9 nM) with MCF7; 0.0035 µg/mL (≈ 3.15 nM) in the test on DU-145; 0.0019 µg/mL (≈ 1.71 nM) in the test with BXPC-3; 0.0008 µg/mL (≈ 0.72 nM) with KM-20L2; 0.0027 µg/mL (≈ 2.43 nM) in the test on SF-268; 0.0025 µg/mL (≈ 2.25 nM) in the test with NCI-H460.

For `CC[C@H](C)[C@H]1OC(=O)[C@H](C(C)C)NC(=O)[C@H](C)OC(=O)[C@@H](C(C)C)NC(=O)[C@@H]([C@@H](C)CC)OC(=O)[C@H](C(C)C)NC(=O)[C@H](C)OC(=O)[C@@H](C(C)C)NC(=O)[C@@H]([C@@H](C)CC)OC(=O)[C@H](C(C)C)NC(=O)[C@H](C)OC(=O)[C@@H](C(C)C)NC1=O` [BACILLISTATIN 1], the result (in the test with Micrococcus luteus; in the test on Cryptococcus neoformans; in test [5]; in the test with Neisseria gonorrhoeae; in the test with Candida albicans; in the test on Staphylococcus aureus) was inactive. For the same compound, the outcome with Escherichia coli, in the test with Enterobacter cloacae and in the test with Enterococcus faecalis was inactive. The minimum bactericidal concentration (MBC) is 4 µg/mL (≈ 3470 nM) against Streptococcus pneumoniae [1], 1 µg/mL (≈ 867 nM) against Streptococcus pneumoniae [3], 2 µg/mL (≈ 1730 nM) with Streptococcus pneumoniae [4] and more than 32 µg/mL in the test on Streptococcus pyogenes [6]. In addition, the MIC is 2 µg/mL (≈ 1730 nM) in the test on Streptococcus pneumoniae [1]; more than 64 µg/mL with Streptococcus pyogenes [2]; less than 0.5 µg/mL with Streptococcus pneumoniae [3]; 1 µg/mL (≈ 867 nM) with Streptococcus pneumoniae [4]; 2 µg/mL (≈ 1730 nM) in the test with Streptococcus pyogenes [6]; more than 64 µg/mL in the test on Streptococcus pneumoniae [7]. For the same compound, the EC50 in the test with P388 was 0.023 µg/mL (≈ 19.9 nM). Moreover, the concentration for 50% growth inhibition (GI50) with MCF7 was determined as 0.00061 µg/mL (≈ 0.529 nM); in the test on DU-145, 0.0015 µg/mL (≈ 1.3 nM); in the test on BXPC-3, 0.00095 µg/mL (≈ 0.824 nM); with KM-20L2 it was 0.00087 µg/mL (≈ 0.754 nM); in the test on SF-268 it was 0.00045 µg/mL (≈ 0.39 nM); in the test on NCI-H460, 0.0023 µg/mL (≈ 1.99 nM).
